Values joined by “and” are separate entries in the source; they are usually repeats but may differ in a detail not shown here. Identical values can stand only once. Like-named read-outs stand apart in the source and are kept apart here.
Key:
[1] = target: T1, α/β1 20S proteasome complex (Salinispora tropica, UniProt A4X744); assay: Proteasome inhibition; type: biochemical
T1 sequence (A4X744 54-279): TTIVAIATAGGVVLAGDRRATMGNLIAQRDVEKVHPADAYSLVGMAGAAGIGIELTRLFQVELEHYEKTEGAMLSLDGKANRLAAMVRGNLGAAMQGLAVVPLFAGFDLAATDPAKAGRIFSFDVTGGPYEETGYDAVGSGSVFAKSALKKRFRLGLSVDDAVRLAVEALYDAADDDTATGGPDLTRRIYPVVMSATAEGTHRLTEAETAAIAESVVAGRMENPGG
T1 sequence (A4X745 1-260 partner): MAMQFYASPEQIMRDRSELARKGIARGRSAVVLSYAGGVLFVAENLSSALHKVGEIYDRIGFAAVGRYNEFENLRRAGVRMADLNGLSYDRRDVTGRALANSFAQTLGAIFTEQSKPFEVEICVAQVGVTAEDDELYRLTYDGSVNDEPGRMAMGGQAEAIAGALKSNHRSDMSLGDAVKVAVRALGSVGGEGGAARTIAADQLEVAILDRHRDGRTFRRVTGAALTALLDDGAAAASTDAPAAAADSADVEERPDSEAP

[2] = target: T2, α/SalI 20S proteasome complex (Salinispora tropica, UniProt A4X3P0); assay: Proteasome inhibition; type: biochemical; conditions: for fold increase in IC50 with the α/SalI complex in comparison to the α/β1 complex (resistance): α/SalI versus α/β1
T2 sequence (A4X3P0 49-282): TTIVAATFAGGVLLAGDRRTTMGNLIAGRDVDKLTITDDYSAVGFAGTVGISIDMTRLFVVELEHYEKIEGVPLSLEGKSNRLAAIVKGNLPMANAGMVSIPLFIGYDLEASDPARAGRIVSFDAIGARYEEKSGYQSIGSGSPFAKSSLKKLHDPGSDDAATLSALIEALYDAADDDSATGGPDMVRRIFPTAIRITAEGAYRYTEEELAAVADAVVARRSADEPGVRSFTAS
T2 sequence (A4X745 1-260 partner): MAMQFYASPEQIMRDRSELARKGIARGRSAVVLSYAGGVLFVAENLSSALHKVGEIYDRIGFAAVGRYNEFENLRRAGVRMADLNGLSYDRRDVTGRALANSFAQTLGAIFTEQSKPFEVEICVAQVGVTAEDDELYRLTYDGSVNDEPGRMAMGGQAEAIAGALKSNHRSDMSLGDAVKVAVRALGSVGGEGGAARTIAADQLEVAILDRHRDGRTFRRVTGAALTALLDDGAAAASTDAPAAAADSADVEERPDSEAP

[3] = target: T3, α/β1 M45F proteasome complex (Salinispora tropica, UniProt A4X744, M98F); assay: Proteasome inhibition; type: biochemical
T3 sequence (A4X744 54-279 M98F): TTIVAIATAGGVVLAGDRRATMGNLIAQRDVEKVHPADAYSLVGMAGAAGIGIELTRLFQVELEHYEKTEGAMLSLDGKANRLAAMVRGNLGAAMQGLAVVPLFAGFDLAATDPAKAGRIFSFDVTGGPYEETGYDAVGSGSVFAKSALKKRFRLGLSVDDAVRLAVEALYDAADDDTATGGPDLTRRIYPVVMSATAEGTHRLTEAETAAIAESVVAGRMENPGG
T3 sequence (A4X745 1-260 partner): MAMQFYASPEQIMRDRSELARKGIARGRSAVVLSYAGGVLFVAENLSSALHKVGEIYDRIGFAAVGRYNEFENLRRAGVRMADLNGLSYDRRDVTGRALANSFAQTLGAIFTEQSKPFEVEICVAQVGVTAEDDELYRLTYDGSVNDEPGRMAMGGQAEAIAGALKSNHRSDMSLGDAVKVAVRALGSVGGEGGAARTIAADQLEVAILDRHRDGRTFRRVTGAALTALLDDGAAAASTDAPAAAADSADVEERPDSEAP

[4] = target: T4, α/β1 A49V proteasome complex (Salinispora tropica, UniProt A4X744, A102V); assay: Proteasome inhibition; type: biochemical
T4 sequence (A4X744 54-279 A102V): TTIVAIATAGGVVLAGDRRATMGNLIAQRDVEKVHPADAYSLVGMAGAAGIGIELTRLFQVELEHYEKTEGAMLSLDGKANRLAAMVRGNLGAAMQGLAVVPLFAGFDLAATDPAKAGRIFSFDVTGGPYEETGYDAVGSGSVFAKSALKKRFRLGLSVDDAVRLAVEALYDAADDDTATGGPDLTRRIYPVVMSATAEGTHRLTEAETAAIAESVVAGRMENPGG
T4 sequence (A4X745 1-260 partner): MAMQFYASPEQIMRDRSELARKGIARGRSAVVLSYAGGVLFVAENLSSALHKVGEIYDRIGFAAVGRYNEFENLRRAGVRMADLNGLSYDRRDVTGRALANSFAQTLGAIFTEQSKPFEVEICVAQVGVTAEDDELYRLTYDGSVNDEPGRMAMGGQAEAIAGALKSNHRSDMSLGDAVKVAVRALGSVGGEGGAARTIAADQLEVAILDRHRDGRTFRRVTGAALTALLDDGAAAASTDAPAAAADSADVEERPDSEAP

[5] = target: T5, α/β1 M45F/A49V proteasome complex (Salinispora tropica, UniProt A4X744, A102V/M98F); assay: Proteasome inhibition; type: biochemical
T5 sequence (A4X744 54-279 M98F/A102V): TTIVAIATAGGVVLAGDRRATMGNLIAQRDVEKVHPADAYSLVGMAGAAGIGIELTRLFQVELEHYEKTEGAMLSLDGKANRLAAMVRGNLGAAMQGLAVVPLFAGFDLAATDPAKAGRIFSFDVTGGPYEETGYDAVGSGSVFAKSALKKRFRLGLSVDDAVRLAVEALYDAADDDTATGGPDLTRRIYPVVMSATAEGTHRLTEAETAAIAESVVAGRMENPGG
T5 sequence (A4X745 1-260 partner): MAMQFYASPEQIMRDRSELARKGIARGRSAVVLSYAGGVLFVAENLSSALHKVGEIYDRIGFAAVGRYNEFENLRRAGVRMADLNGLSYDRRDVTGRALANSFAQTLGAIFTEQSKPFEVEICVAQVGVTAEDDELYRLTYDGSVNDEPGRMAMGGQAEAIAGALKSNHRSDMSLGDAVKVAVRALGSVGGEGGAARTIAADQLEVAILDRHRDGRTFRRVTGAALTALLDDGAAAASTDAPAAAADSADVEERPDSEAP

[6] = target: T6, α/SalI F45M proteasome complex (Salinispora tropica, UniProt A4X3P0, F93M); assay: Proteasome inhibition; type: biochemical
T6 sequence (A4X3P0 49-282 F93M): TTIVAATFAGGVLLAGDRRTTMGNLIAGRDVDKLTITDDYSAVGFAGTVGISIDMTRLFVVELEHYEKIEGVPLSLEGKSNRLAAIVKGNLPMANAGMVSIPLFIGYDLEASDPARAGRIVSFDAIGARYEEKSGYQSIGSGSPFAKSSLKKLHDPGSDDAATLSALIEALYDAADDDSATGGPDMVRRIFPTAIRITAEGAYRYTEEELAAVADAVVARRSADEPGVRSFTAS
T6 sequence (A4X745 1-260 partner): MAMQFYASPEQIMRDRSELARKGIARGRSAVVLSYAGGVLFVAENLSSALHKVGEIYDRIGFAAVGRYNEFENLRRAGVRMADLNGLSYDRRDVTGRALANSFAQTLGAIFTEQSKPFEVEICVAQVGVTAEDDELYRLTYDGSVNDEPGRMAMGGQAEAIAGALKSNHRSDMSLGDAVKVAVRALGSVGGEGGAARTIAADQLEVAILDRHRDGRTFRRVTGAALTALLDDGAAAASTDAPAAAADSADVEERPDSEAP

[7] = target: T1, α/β1 20S proteasome complex; assay: Time-dependence of inhibition, α/β1; type: biochemical; conditions: 0.5–100 μM inhibitor, Z-VKM-amc, 3.5 h, 30 °C
Method in brief: (§1)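 Purified S. tropica α/β1 or α/SalI complex (His6-α, E. coli-expressed) in 50 mM Tris-HCl pH 8.0. Test compound (0.5–100 μM final) and 40 μM Z-VKM-amc were pre-warmed to 30 °C. Pre-warmed enzyme was added to 20 μg ml−1 (27 nM) final. Fluorescence (ex 355/em 460 nm) was read every minute for 3.5 h at a constant 30 °C.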

[8] = target: T2, α/SalI 20S proteasome complex; assay: Time-dependence of inhibition, α/SalI; type: biochemical; conditions: 0.5–100 μM inhibitor, Z-VKM-amc, 3.5 h, 30 °C
Method in brief: as §1

[9] = target: T1, α/β1 20S proteasome complex; assay: Irreversibility of inhibition; type: biochemical; conditions: 250 μM inhibitor for 1.5 h at 30 °C, Z-VKM-amc
Method in brief: (§2)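 Recombinant S. tropica proteasome (His6-tagged α coexpressed with untagged β1 or SalI in E. coli BL21(DE3); Ni-NTA then size-exclusion purified). Enzyme at 20 μg ml−1 in 50 mM Tris-HCl pH 8.0 was held with 250 μM test compound or matching DMSO, 1.5 h, 30 °C. It was buffer-exchanged three times on 30 kDa cutoff filters, then added to 40 μM Z-VKM-amc. Fluorescence (ex 355/em 460 nm) was read every minute for 3 h at 30 °C.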

[10] = target: T2, α/SalI 20S proteasome complex; assay: Irreversibility of inhibition; type: biochemical; conditions: 250 μM inhibitor for 1.5 h at 30 °C, Z-VKM-amc
Method in brief: as §2

[11] = target: the molecule itself; assay: native gel or EMSA
[12] = IC50, α/SalI complex, substrate Z-VKM-amc 40 μM, mean ± SD, N = 3

Row | Molecule | IC50 [1] | IC50 [2] | IC50 [2, 12] | fold increase in IC50 with the α/SalI complex in comparison to the α/β1 complex (resistance) [2] | binding result [11] | also measured
1 | C[C@@]12OC(=O)[C@]1([C@@H](O)C1CCC1)NC(=O)[C@@H]2CCCl [Salinosporamide X3, salinosporamide X3] | > 250 µM | > 250 µM |  |  |  | 
2 | CC(C)C[C@H](NC(=O)[C@H](Cc1ccccc1)NC(=O)c1cnccn1)B(O)O [Bortezomib, bortezomib, reference compound] |  |  | 42.7 ± 3.4 µM | 13 fold |  | 
3 | C[C@@]12OC(=O)[C@]1([C@@H](O)[C@@H]1C=CCC1)NC(=O)[C@@H]2CCCl [Salinosporamide X7, salinosporamide X7] | 3.6 ± 0.2 µM | > 250 µM |  |  |  | 
4 | CC[C@H]1C(=O)N[C@@]2([C@@H](O)[C@@H]3C=CCCC3)C(=O)O[C@@]12C [Salinosporamide B, salinosporamide B] |  |  | 139 ± 27.3 µM | 7 fold |  | 
5 | CC(C)[C@H](O)[C@@]12NC(=O)[C@H](CCCl)[C@]1(C)OC2=O [Antiprotealide, antiprotealide] | 104 ± 7.2 µM | > 250 µM |  |  |  | 
6 | C[C@@]12OC(=O)[C@]1([C@@H](O)[C@@H]1C=CCCC1)NC(=O)[C@@H]2CCCl [Salinosporamide A, salinosporamide A] |  |  | 36.8 ± 2.4 µM | 16–30 fold and 30 fold |  | IC50 [3]: 1.2 ± 0.1 µM; IC50 [4]: 13.6 ± 2.2 µM; increase in IC50 of α/β1 A49V mutant ([4]; α/β1 A49V versus wild-type α/β1, Z-VKM-amc): greater than a ten-fold increase; IC50 [5]: 15.3 ± 2.2 µM; IC50 ([2]; IC50, α/SalI complex, substrate Suc-LLVY-amc 40 μM, mean ± SD, N = 3): 52 ± 3.5 µM; IC50 [6]: 45.5 ± 2.3 µM; time-dependence of inhibition [7]: time-dependent inhibition; time-dependence of inhibition [8]: time-dependent inhibition; recovery of proteolytic activity after buffer exchange to remove inhibitor [9]: no recovery of proteolytic activity; recovery of proteolytic activity after buffer exchange to remove inhibitor [10]: no recovery of proteolytic activity
7 | CCC[C@H](O)[C@@]12NC(=O)[C@H](CCCl)[C@]1(C)OC2=O [Salinosporamide X5, salinosporamide X5] | > 250 µM | > 250 µM |  |  |  | 
8 | SalI, proteasome β-subunit of the salinosporamide biosynthetic gene cluster (Strop_1015) (natural protein, Salinispora tropica CNB-440, UniProt A4X3P0 49-282, looked up) TTIVAATFAGGVLLAGDRRTTMGNLIAGRDVDKLTITDDYSAVGFAGTVGISIDMTRLFVVELEHYEKIEGVPLSLEGKSNRLAAIVKGNLPMANAGMVSIPLFIGYDLEASDPARAGRIVSFDAIGARYEEKSGYQSIGSGSPFAKSSLKKLHDPGSDDAATLSALIEALYDAADDDSATGGPDMVRRIFPTAIRITAEGAYRYTEEELAAVADAVVARRSADEPGVRSFTAS |  |  |  |  | binds | 
9 | Salinispora tropica CNB-440 20S proteasome β-subunit β1 (Strop_2244) (natural protein, UniProt A4X744 54-279, looked up) TTIVAIATAGGVVLAGDRRATMGNLIAQRDVEKVHPADAYSLVGMAGAAGIGIELTRLFQVELEHYEKTEGAMLSLDGKANRLAAMVRGNLGAAMQGLAVVPLFAGFDLAATDPAKAGRIFSFDVTGGPYEETGYDAVGSGSVFAKSALKKRFRLGLSVDDAVRLAVEALYDAADDDTATGGPDLTRRIYPVVMSATAEGTHRLTEAETAAIAESVVAGRMENPGG |  |  |  |  | binds | 
10 | Salinispora tropica CNB-440 20S proteasome α-subunit (Strop_2245) (natural protein, UniProt A4X745 1-260, looked up) MAMQFYASPEQIMRDRSELARKGIARGRSAVVLSYAGGVLFVAENLSSALHKVGEIYDRIGFAAVGRYNEFENLRRAGVRMADLNGLSYDRRDVTGRALANSFAQTLGAIFTEQSKPFEVEICVAQVGVTAEDDELYRLTYDGSVNDEPGRMAMGGQAEAIAGALKSNHRSDMSLGDAVKVAVRALGSVGGEGGAARTIAADQLEVAILDRHRDGRTFRRVTGAALTALLDDGAAAASTDAPAAAADSADVEERPDSEAP |  |  |  |  | binds | 

Source: publication PMC3220761 (ACS chemical biology, 2011)
